Data as given in ChEMBL document CHEMBL4622853, “Design and synthesis of novel pyrrolo[2,3-b]pyridine derivatives targeting V600EBRAF” (Bioorg Med Chem, 2020).
pIC50: −log10 of the molar value.

Experiments:
[1] = biological target: Serine/threonine-protein kinase B-raf (Homo sapiens, UniProt P15056); test: Inhibition of human wild type BRAF at 10 uM by ELISA
In short: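 Wild-type BRAF kinase inhibition run in the same manner as the V600E-B-RAF ELISA, reported as percent inhibition at 10 µM.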

IGROV-1 [2] = test: Cytotoxicity against human IGROV1 cells assessed as reduction in cell viability after 48 hrs by SRB assay; format: functional, cell-based; conditions: IGROV-1, 48 h
In short: (§1)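 Cell lines from the NCI sixty human cancer cell line panel. IC50 taken as the concentration that reduces cellular growth to 50% of untreated cells.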

K562 [3] = test: Cytotoxicity against human K562 cells assessed as reduction in cell viability after 48 hrs by SRB assay; format: functional, cell-based; conditions: K562, 48 h; in short: as §1
ACHN [4] = test: Cytotoxicity against human ACHN cells assessed as reduction in cell viability after 48 hrs by SRB assay; format: functional, cell-based; in short: as §1
CAKI-1 [5] = test: Cytotoxicity against human Caki1 cells assessed as reduction in cell viability after 48 hrs by SRB assay; format: functional, cell-based; conditions: CAKI-1, 48 h; in short: as §1
Hs-578T = test: Cytotoxicity against human Hs 578T cells assessed as reduction in cell viability after 48 hrs by SRB assay; format: functional, cell-based; in short: as §1
SK-OV-3 [6] = test: Cytotoxicity against human SKOV3 cells assessed as reduction in cell viability after 48 hrs by SRB assay; format: functional, cell-based; conditions: SK-OV-3, 48 h; in short: as §1
HCT-116 = test: Cytotoxicity against human HCT116 cells assessed as reduction in cell viability after 48 hrs by SRB assay; format: functional, cell-based; conditions: HCT-116, 48 h; in short: as §1
A498 = test: Cytotoxicity against human A498 cells assessed as reduction in cell viability after 48 hrs by SRB assay; format: functional, cell-based; conditions: A498, 48 h; in short: as §1
HL-60(TB) [7] = test: Cytotoxicity against human HL-60(TB) cells assessed as reduction in cell viability at 10 uM after 48 hrs by SRB assay relative to control; format: functional; conditions: HL-60, 48 h
DU-145 = test: Cytotoxicity against human DU145 cells assessed as reduction in cell viability after 48 hrs by SRB assay; format: functional, cell-based; conditions: DU-145, 48 h; in short: as §1
MDA-MB-231 = test: Cytotoxicity against human MDA-MB-231 cells assessed as reduction in cell viability after 48 hrs by SRB assay; format: functional, cell-based; conditions: MDA-MB-231, 48 h; in short: as §1
NCI-H522 = test: Cytotoxicity against human NCI-H522 cells assessed as reduction in cell viability after 48 hrs by SRB assay; format: functional, cell-based; conditions: NCI-H522, 48 h; in short: as §1
[8] = biological target: Serine/threonine-protein kinase B-raf (Homo sapiens, UniProt P15056, V600E); test: Inhibition of human BRAF V600E mutant by ELISA
HL-60(TB) [9] = test: Cytotoxicity against human HL-60(TB) cells assessed as reduction in cell viability after 48 hrs by SRB assay; format: functional, cell-based; conditions: HL-60, 48 h
In short: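 Tested within the NCI sixty human cancer cell line panel. IC50 is the concentration that reduces cellular growth to 50% of untreated cells after treatment.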

LOX IMVI = test: Cytotoxicity against human LOXIMVI cells assessed as reduction in cell viability after 48 hrs by SRB assay; format: functional, cell-based; in short: as §1
SK-MEL-2 [10] = test: Cytotoxicity against human SK-MEL-2 cells assessed as reduction in cell viability after 48 hrs by SRB assay; format: functional, cell-based; conditions: SK-MEL-2, 48 h; in short: as §1
[11] = tested on: Serine/threonine-protein kinase B-raf (Homo sapiens), P15056 [V600E]; test: Inhibition of human BRAF V600E mutant at 10 uM by ELISA
M14 [12] = test: Cytotoxicity against human M14 cells assessed as reduction in cell viability after 48 hrs by SRB assay; format: functional, cell-based; conditions: M14, 48 h; in short: as §1
NCI-H460 = test: Cytotoxicity against human NCI-H460 cells assessed as reduction in cell viability after 48 hrs by SRB assay; format: functional, cell-based; conditions: NCI-H460, 48 h; in short: as §1
K562 [13] = test: Cytotoxicity against human K562 cells assessed as reduction in cell viability at 10 uM after 48 hrs by SRB assay relative to control; format: functional; conditions: K562, 48 h
Malme-3M = test: Cytotoxicity against human MALME-3M cells assessed as reduction in cell viability after 48 hrs by SRB assay; format: functional, cell-based; in short: as §1
SK-MEL-2 [14] = test: Cytotoxicity against human SK-MEL-2 cells assessed as reduction in cell viability at 10 uM after 48 hrs by SRB assay relative to control; format: functional; conditions: SK-MEL-2, 48 h
M14 [15] = test: Cytotoxicity against human M14 cells assessed as reduction in cell viability at 10 uM after 48 hrs by SRB assay relative to control; format: functional; conditions: M14, 48 h
CAKI-1 [16] = test: Cytotoxicity against human Caki1 cells assessed as reduction in cell viability at 10 uM after 48 hrs by SRB assay relative to control; format: functional; conditions: CAKI-1, 48 h
IGROV-1 [17] = test: Cytotoxicity against human IGROV1 cells assessed as reduction in cell viability at 10 uM after 48 hrs by SRB assay relative to control; format: functional; conditions: IGROV-1, 48 h
SK-OV-3 [18] = test: Cytotoxicity against human SKOV3 cells assessed as reduction in cell viability at 10 uM after 48 hrs by SRB assay relative to control; format: functional; conditions: SK-OV-3, 48 h
ACHN [19] = test: Cytotoxicity against human ACHN cells assessed as reduction in cell viability at 10 uM after 48 hrs by SRB assay relative to control; format: functional

Sequence of Serine/threonine-protein kinase B-raf (Homo sapiens, UniProt P15056) (P15056 whole entry): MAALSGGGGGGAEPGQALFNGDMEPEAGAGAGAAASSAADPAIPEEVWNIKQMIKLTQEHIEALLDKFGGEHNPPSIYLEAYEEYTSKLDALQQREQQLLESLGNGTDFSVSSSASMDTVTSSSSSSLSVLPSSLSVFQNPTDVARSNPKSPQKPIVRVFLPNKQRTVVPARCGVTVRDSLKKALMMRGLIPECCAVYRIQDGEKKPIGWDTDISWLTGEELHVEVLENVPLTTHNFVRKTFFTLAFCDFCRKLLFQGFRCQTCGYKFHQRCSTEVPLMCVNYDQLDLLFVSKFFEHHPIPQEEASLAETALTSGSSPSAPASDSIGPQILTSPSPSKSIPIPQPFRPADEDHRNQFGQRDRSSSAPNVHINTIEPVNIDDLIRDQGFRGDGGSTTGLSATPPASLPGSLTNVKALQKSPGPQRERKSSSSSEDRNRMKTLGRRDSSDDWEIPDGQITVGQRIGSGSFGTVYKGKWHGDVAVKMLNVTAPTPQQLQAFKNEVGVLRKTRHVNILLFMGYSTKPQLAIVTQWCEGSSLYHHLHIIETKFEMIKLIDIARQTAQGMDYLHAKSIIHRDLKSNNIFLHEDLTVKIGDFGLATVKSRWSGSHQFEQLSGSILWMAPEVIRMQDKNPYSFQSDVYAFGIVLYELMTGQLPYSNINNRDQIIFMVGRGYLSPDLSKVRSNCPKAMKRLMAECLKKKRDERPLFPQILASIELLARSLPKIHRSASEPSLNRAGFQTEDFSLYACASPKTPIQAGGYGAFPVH
Sequence of Serine/threonine-protein kinase B-raf (Homo sapiens), P15056 [V600E] (P15056 whole entry V600E): as the sequence (P15056 whole entry) above, with V600E counted along it
Sequence of Serine/threonine-protein kinase B-raf (Homo sapiens, UniProt P15056, V600E) (P15056 2-766 V600E limits assumed): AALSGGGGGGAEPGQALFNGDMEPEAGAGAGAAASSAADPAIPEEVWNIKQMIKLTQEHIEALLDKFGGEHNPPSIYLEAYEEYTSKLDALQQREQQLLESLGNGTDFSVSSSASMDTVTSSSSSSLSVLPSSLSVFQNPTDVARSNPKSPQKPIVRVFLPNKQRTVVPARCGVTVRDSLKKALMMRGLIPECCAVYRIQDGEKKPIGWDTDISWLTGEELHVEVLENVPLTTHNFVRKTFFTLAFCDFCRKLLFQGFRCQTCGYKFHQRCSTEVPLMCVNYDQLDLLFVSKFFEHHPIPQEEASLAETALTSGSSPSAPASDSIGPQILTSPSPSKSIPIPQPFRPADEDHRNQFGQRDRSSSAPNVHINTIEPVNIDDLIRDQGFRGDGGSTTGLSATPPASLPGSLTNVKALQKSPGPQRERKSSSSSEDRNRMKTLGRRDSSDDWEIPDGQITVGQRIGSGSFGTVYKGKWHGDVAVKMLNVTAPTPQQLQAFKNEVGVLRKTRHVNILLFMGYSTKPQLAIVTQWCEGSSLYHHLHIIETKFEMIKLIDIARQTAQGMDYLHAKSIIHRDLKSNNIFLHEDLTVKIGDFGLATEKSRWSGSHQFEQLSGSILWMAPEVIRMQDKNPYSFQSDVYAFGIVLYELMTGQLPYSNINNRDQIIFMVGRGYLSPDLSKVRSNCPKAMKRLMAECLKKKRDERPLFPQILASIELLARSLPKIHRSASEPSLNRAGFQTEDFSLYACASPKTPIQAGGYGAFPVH

Q: What does the source list for O=C(Nc1ccc(C(F)(F)F)cc1)Nc1ccc(F)c(C(=O)c2c[nH]c3ncccc23)c1F?
A: inhibition [1]: 79.3%; pIC50 (IGROV-1 [2]): 5.02; pIC50 (K562 [3]): 4.60; pIC50 (ACHN [4]): 4.67; pIC50 (CAKI-1 [5]): 4.85; pIC50 (Hs-578T): 4.67; pIC50 (SK-OV-3 [6]): 4.73; pIC50 (HCT-116): 4.81; pIC50 (A498): 4.49; inhibition at 10 µM (HL-60(TB) [7]): 67%; pIC50 (DU-145): 4.56; pIC50 (MDA-MB-231): 5.01; pIC50 (NCI-H522): 4.54; pIC50 [8]: 6.94; pIC50 (HL-60(TB) [9]): 5.09; pIC50 (LOX IMVI): 4.57; pIC50 (SK-MEL-2 [10]): 4.68; inhibition [11]: 98.7%; pIC50 (M14 [12]): 4.61; pIC50 (NCI-H460): 4.58; inhibition at 10 µM (K562 [13]): 83%; pIC50 (Malme-3M): 4.91

Q: Which results are given for O=C(Nc1ccc(Br)cc1)Nc1ccc(F)c(C(=O)c2c[nH]c3ncc(Br)cc23)c1F?
A: inhibition [1]: 72.5%; pIC50 (IGROV-1 [2]): 5.30; pIC50 (K562 [3]): 5.14; inhibition at 10 µM (SK-MEL-2 [14]): 85%; pIC50 (ACHN [4]): 5.12; pIC50 (CAKI-1 [5]): 5.52; pIC50 (Hs-578T): 5.03; pIC50 (SK-OV-3 [6]): 5.34; pIC50 (HCT-116): 5.06; pIC50 (A498): 4.95; pIC50 (DU-145): 5.02; pIC50 (MDA-MB-231): 4.91; pIC50 (NCI-H522): 5.05; inhibition at 10 µM (M14 [15]): 65%; pIC50 [8]: 7.10; pIC50 (HL-60(TB) [9]): 4.96; pIC50 (LOX IMVI): 4.58; pIC50 (SK-MEL-2 [10]): 5.22; inhibition [11]: 92.3%; inhibition at 10 µM (CAKI-1 [16]): 90%; inhibition at 10 µM (IGROV-1 [17]): 75%; pIC50 (M14 [12]): 5.10; pIC50 (NCI-H460): 4.98; inhibition at 10 µM (SK-OV-3 [18]): 87%; inhibition at 10 µM (ACHN [19]): 70%; inhibition at 10 µM (K562 [13]): 65%; pIC50 (Malme-3M): 5.03
